Activity calls are given as the source filed them. The calls are words filed in the database; no cut-off is given here.
Key:
[1] = Inhibition of bovine brain FAK after 20 mins by turbidimetry; design: species or system Bos taurus
[2] = tested on: MCF7; experiment: Antiproliferative activity against human MCF7 cells after 48 hrs by MTT assay; assay type: functional, cell-based; details: MCF7, 48 h
How it was run: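 MCF-7 cells were grown to log phase in RPMI 1640 with 10% FBS, diluted to 2 × 10⁴ cells/mL and seeded, then held 24 h at 37 °C, 5% CO₂. Compounds at pre-set concentrations went into six wells, with staurosporine as positive reference, for 48 h. MTT in PBS (2.5 mg/mL) was added, incubation ran overnight at 37 °C, and OD was read at 570 nm. Triplicate wells per concentration; assay run ≥3 times.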

[3] = tested on: B16-F10; experiment: Antiproliferative activity against mouse B16F10 cells after 48 hrs by MTT assay; assay type: functional, cell-based; details: B16-F10, 48 h
[4] = molecular target: Focal adhesion kinase 1 (Homo sapiens) (UniProt Q05397); experiment: Inhibition of FAK in human MCF7 cells at 2 to 8 uM by Western blot analysis; assay type: cell-based
Sequence of Focal adhesion kinase 1 (Homo sapiens) (Q05397 2-1052 limits assumed): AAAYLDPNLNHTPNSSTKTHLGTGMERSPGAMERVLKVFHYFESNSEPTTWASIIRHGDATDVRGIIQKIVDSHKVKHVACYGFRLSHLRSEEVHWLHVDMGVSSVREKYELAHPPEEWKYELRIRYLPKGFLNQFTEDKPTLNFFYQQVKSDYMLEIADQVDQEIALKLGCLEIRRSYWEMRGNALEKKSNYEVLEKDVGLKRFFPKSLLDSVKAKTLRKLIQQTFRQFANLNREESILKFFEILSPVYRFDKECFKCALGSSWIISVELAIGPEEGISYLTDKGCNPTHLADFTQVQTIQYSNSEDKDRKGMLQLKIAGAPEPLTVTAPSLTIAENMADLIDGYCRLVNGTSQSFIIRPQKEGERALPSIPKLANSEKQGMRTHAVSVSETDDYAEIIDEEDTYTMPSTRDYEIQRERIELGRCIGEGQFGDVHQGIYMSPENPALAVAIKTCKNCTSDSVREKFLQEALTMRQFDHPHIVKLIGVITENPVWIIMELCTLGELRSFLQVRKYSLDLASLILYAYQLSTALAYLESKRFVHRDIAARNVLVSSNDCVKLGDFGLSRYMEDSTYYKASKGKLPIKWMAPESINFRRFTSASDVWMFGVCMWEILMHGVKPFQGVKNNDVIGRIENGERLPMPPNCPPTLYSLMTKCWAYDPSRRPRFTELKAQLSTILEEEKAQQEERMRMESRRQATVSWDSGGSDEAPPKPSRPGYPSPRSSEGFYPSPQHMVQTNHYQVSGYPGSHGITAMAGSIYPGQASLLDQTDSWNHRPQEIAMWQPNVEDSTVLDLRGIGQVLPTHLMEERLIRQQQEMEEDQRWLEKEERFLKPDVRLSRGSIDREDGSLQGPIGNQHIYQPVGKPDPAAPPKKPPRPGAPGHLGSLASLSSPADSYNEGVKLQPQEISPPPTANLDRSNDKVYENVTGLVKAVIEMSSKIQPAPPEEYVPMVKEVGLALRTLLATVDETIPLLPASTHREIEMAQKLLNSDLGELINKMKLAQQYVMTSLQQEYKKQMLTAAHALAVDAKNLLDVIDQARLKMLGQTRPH
How it was run: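 After treatment, cells were PBS-washed and lysed in Tris/NaCl/PMSF/Na₃VO₄/NP-40/glycerol buffer with phosphatase and protease inhibitors, then spun at 12,000g for 5 min. Protein was measured by BCA, resolved on 10% SDS–PAGE and transferred to PVDF. Membranes were blocked in 5% nonfat milk for 2 h at room temperature, probed with primary antibodies overnight at 4 °C, then HRP secondary. Representative of three independent experiments.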

SMILES	IC50 [1]	IC50 [2]	IC50 [3]	inhibition [4]
O=C(Nc1nnc(-c2ccccc2)s1)c1ccc(F)cc1	14 µM	4.85 µM	4.36 µM	
O=C(Nc1nnc(-c2ccccc2)s1)c1ccccc1O	9.36 µM	2.76 µM	2.02 µM	
Cc1ccc(-c2nnc(NC(=O)c3cccnc3)s2)cc1	12.4 µM	4.52 µM	3.88 µM	
O=C(Nc1nnc(-c2ccccc2)s1)c1cc(Br)ccc1O	7.25 µM	1.28 µM	1.28 µM	
O=C(Nc1nnc(-c2ccc(Cl)cc2)s1)c1cc(Cl)ccc1O	5.32 µM	0.45 µM	0.31 µM	Active
O=C(Nc1nnc(-c2ccc(F)cc2)s1)c1cc(Br)ccc1O	6.41 µM	0.86 µM	1.02 µM	
O=C(Nc1nnc(-c2ccccc2)s1)c1cccnc1	18.6 µM	8.22 µM	6.18 µM	
O=C(Nc1nnc(-c2ccccc2)s1)c1ccccc1	16.2 µM	5.87 µM	5.15 µM	
O=C(Cc1ccccc1)Nc1nnc(-c2ccc(Br)cc2)s1	21.5 µM	7.52 µM	9.06 µM	
O=C(Nc1nnc(-c2ccccc2)s1)c1cc(Cl)ccc1O	6.89 µM	1.12 µM	1.14 µM	
O=C(Nc1nnc(-c2ccc(Cl)cc2)s1)c1cc(Br)ccc1O	5.85 µM	0.67 µM	0.56 µM	
O=C(Nc1nnc(-c2ccc(F)cc2)s1)c1cc(Cl)ccc1O	6.13 µM	0.75 µM	0.68 µM	
O=C(Nc1nnc(-c2ccc(F)cc2)s1)c1ccccc1O	7.02 µM	1.21 µM	1.16 µM	
Cc1ccc(-c2nnc(NC(=O)c3ccccc3O)s2)cc1	8.54 µM	2.36 µM	1.97 µM	
O=C(Nc1nnc(-c2ccc(Cl)cc2)s1)c1ccccc1O	6.79 µM	1.02 µM	1.15 µM	
O=C(Cc1ccccc1)Nc1nnc(-c2ccc(Cl)cc2)s1	19.7 µM	6.47 µM	8.23 µM	
CN[C@@H]1C[C@H]2O[C@@](C)([C@@H]1OC)n1c3ccccc3c3c4c(c5c6ccccc6n2c5c31)C(=O)NC4 [STAUROSPORINE]		3.07 µM		

Other lines, results leading:

IC50 [1]	IC50 [2]	IC50 [3]	inhibition [4]	SMILES
11.9 µM	4.49 µM	4.65 µM		O=C(Nc1nnc(-c2ccccc2)s1)c1ccc(Cl)cc1
11.7 µM	3.57 µM	3.52 µM		Cc1ccc(-c2nnc(NC(=O)c3ccccc3)s2)cc1
7.71 µM	1.55 µM	1.58 µM		COc1ccc(-c2nnc(NC(=O)c3ccccc3)s2)cc1
7.47 µM	2.17 µM	1.39 µM		COc1ccc(-c2nnc(NC(=O)c3ccccc3O)s2)cc1
12.7 µM	4.85 µM	4.06 µM		O=C(Nc1nnc(-c2ccc(Cl)cc2)s1)c1ccccc1
9.75 µM	2.99 µM	2.36 µM		COc1ccc(-c2nnc(NC(=O)c3cccnc3)s2)cc1
9.84 µM	3.28 µM	2.76 µM		Cc1ccc(C(=O)Nc2nnc(-c3ccccc3)s2)cc1
7.89 µM	1.83 µM	1.75 µM		COc1ccc(C(=O)Nc2nnc(-c3ccccc3)s2)cc1
15.5 µM	5.35 µM	4.75 µM		O=C(Nc1nnc(-c2ccc(F)cc2)s1)c1ccccc1

Reference: ChEMBL document CHEMBL2016570, “Synthesis, biological evaluation, and molecular docking studies of 1,3,4-thiadiazol-2-amide derivatives as novel anticancer agents” (Bioorg Med Chem, 2012)
